Legend:
PC-3 = assay: Cytotoxicity against human PC3 cells assessed as reduction in cell viability incubated for 72 hrs by MTT assay; details: PC-3, 72 h
HEK-293T = assay: Cytotoxicity against HEK293T cells assessed as reduction in cell viability incubated for 72 hrs by MTT assay; details: Homo sapiens
U-87 MG = assay: Cytotoxicity against human U87MG cells assessed as reduction in cell viability incubated for 72 hrs by MTT assay
HT-29 = assay: Cytotoxicity against human HT-29 cells assessed as reduction in cell viability incubated for 72 hrs by MTT assay; details: HT-29, 72 h
A549 = assay: Cytotoxicity against human A549 cells assessed as reduction in cell viability incubated for 72 hrs by MTT assay; details: A549, 72 h
Danio rerio = assay: Antiangiogenic activity in transgenic fli1a:EGFP-tagged zebrafish embryo assessed as reduction in intersegmental vessel sprouting at 0.1 to 1 uM administered from 24 hrs post fertilization and measured after 72 hrs by fluorescence microscopy relative to control; assay type: functional; set-up: scale not given: the % may be the effect or the level left
Outline: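 Embryos staged after natural spawning and kept in E3 medium at 28.5 °C. At 1 dpf, 10 embryos per well were placed in E3 containing compound at […] and incubated 72 h at 28.5 °C. Untreated and 1% DMSO vehicle controls were included. Larvae were anaesthetised with 0.01% tricaine and mounted in 1% low-melt agarose. ISVs were imaged in the green channel, and % defective ISVs was counted manually.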

COc1ccc(-c2nn(-c3ccccc3)cc2C(=O)Nc2nc3ccc(Cl)cc3s2)cc1
IC50 (PC-3): 6.51 µM
IC50 (HEK-293T): 12.6 µM
IC50 (U-87 MG): 8.71 µM
IC50 (HT-29): 6.57 µM
IC50 (A549): 4.71 µM

COc1ccc(-c2nn(-c3ccccc3)cc2C(=O)Nc2nc3ccc(OC)cc3s2)cc1
IC50 (PC-3): 13.5 µM
IC50 (HEK-293T): > 50 µM
IC50 (U-87 MG): 5.89 µM
IC50 (HT-29): > 50 µM
IC50 (A549): 18.9 µM

O=C(Nc1nc2ccc(F)cc2s1)c1cn(-c2ccccc2)nc1-c1ccccc1
IC50 (PC-3): 3.25 µM
IC50 (HEK-293T): 17.6 µM
IC50 (U-87 MG): 5.57 µM
IC50 (HT-29): 9.8 µM
IC50 (A549): 10.2 µM

O=C(Nc1nc2ccccc2s1)c1cn(-c2ccccc2)nc1-c1ccccc1
IC50 (PC-3): 10.4 µM
IC50 (HEK-293T): > 50 µM
IC50 (U-87 MG): 8.96 µM
IC50 (HT-29): 16.8 µM
IC50 (A549): 13.5 µM

O=C(Nc1nc2ccc(F)cc2s1)c1cn(-c2ccccc2)nc1-c1ccc(F)cc1
IC50 (PC-3): 5.26 µM
IC50 (HEK-293T): 16.7 µM
IC50 (U-87 MG): 12.5 µM
IC50 (HT-29): 4.16 µM
IC50 (A549): 6.65 µM

Cc1ccc2nc(NC(=O)c3cn(-c4ccccc4)nc3-c3ccc(F)cc3)sc2c1
IC50 (PC-3): 20.5 µM
IC50 (HEK-293T): > 50 µM
IC50 (U-87 MG): > 50 µM
IC50 (HT-29): 22.9 µM
IC50 (A549): 24.6 µM

O=C(Nc1nc2ccccc2s1)c1cn(-c2ccccc2)nc1-c1ccc(F)cc1
IC50 (PC-3): 7.13 µM
IC50 (HEK-293T): 33.4 µM
IC50 (U-87 MG): 10.7 µM
IC50 (HT-29): 9.06 µM
IC50 (A549): 9.01 µM

CNC(=O)c1ccccc1Sc1ccc2c(/C=C/c3ccccn3)n[nH]c2c1 [AXITINIB]
Activity (Danio rerio): 63.1 - 90.4%

O=C(Nc1nc2ccc(Cl)cc2s1)c1cn(-c2ccccc2)nc1-c1ccccc1
IC50 (PC-3): 3.69 µM
IC50 (HEK-293T): 21.3 µM
IC50 (U-87 MG): 4.98 µM
IC50 (HT-29): 7.81 µM
IC50 (A549): 7.67 µM

COc1ccc2nc(NC(=O)c3cn(-c4ccccc4)nc3-c3ccc(F)cc3)sc2c1
IC50 (PC-3): 12.8 µM
IC50 (HEK-293T): > 50 µM
IC50 (U-87 MG): > 50 µM
IC50 (HT-29): 33.2 µM
IC50 (A549): > 50 µM

O=C(Nc1nc2ccc(Cl)cc2s1)c1cn(-c2ccccc2)nc1-c1ccc(Cl)cc1
IC50 (PC-3): 3.23 µM
IC50 (HEK-293T): 15.7 µM
IC50 (U-87 MG): 5.87 µM
IC50 (HT-29): 4.55 µM
IC50 (A549): 4.36 µM
